Activity calls are given as the source filed them. No cut-off for these calls is given here.
Columns and labels:
[1] = biological target: T1, Glycogen synthase kinase-3 beta (Homo sapiens, UniProt P49841); assay: Inhibition of human recombinant GSK3beta at 10 uM after 30 mins by luminescence assay in presence of ATP
In short: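 Human recombinant GSK-3β (20 ng) with prephosphorylated polypeptide substrate 25 μM and ATP 1 μM in 50 mM HEPES pH 7.5, 1 mM EDTA, 1 mM EGTA, 15 mM Mg acetate. Final DMSO ≤1%. Incubated 30 min at 30 °C, stopped with Kinase-Glo reagent, and luminescence read after 10 min. Inhibition is relative to the no-inhibitor maximum. IC50 is the concentration giving 50% activity loss.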
Target sequence in this assay (P49841 whole entry, looked up): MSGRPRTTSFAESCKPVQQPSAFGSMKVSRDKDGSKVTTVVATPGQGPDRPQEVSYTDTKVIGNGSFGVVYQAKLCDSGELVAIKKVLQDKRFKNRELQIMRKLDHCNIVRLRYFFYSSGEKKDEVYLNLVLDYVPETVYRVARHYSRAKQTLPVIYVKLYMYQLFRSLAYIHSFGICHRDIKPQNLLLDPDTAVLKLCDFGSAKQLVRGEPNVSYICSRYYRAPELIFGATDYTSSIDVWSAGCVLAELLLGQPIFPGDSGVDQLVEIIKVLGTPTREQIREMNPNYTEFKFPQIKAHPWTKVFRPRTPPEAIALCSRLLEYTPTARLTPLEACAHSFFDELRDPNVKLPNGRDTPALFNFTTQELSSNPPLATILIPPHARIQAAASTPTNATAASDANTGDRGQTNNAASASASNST

[2] = Effective permeability across porcine polar brain lipid after 4 hrs by PAMPA; settings: pig; for Peff: pampa, 4 h; for Papp at 4 h: PAMPA
[3] = biological target: T1, Glycogen synthase kinase-3 beta; assay: Inhibition of human recombinant GSK3beta after 30 mins by luminescence assay in presence of ATP
Target sequence in this assay (P49841 whole entry): as the sequence (P49841 whole entry, looked up) above

Microglia = assay: Neuroprotective activity in rat microglia cells assessed as decrease in LPS-induced nitrite production at 28 to 52 ug/ml after 24 hrs administered 1 hr before LPS challenge by Griess method; format: functional, cell-based
In short: (§1)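 Astrocytes and microglia were from neonatal (P2) rat cortex, separated by shaking; microglia received 10 ng/mL GM-CSF. Purity >98% (OX42/GFAP). Cells were pretreated 1 h with compound, then given LPS for 24 h. Supernatant was mixed 1:1 with Griess reagent, left 15 min at room temperature, and absorbance read at 492/540 nm.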

Cortical neurone = assay: Neuroprotective activity in rat cortical neurons assessed as decrease in LPS-induced nitrite production at 28 to 52 ug/ml after 24 hrs administered 1 hr before LPS challenge by Griess method; format: functional
In short: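 Cortical neurons from E18 rats were grown in Neurobasal/B-27 at 37 °C, 5% CO2 for 1 week. They were pretreated 1 h with compound, then exposed to supernatant from LPS-stimulated microglia. After 24 h, nitrite in the medium was measured by Griess reaction (equal volume reagent, 15 min room temperature, absorbance 492/540 nm).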

NSC = assay: Neurogenic activity in rat hippocampal NSC assessed as increase in beta-tubulin after 24 hrs by DAPI staining-based immunocytometric analysis; format: functional, cell-based; settings: Hippocampus
In short: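 Neurospheres from adult rat hippocampus were expanded in DMEM/F12 with EGF and FGF (10 ng/mL each) and B27, and treated with compound. Spheres were plated on poly-L-lysine without growth factors. Cells were fixed in 4% paraformaldehyde, permeabilized with 0.1% Triton X-100, stained with anti-β-tubulin (Tuj1) and an Alexa secondary, counterstained with DAPI, and imaged by confocal microscopy.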

Astrocyte = assay: Neuroprotective activity in rat astrocytes assessed as decrease in LPS-induced nitrite production at 28 to 52 ug/ml after 24 hrs administered 1 hr before LPS challenge by Griess method; format: functional, cell-based; in short: as §1

SMILES	inhibition [1]	IC50 [3] [nM]	further results
c1ccc(/N=C(/N=c2/nc3ccccn3s2)c2ccccc2)cc1	14%	–	–
S=C(NCc1cccnc1)N/C(=N/c1ccccc1)c1cccc2ccccc12	inactive	–	–
Br.c1ccc(/N=c2/nc(-c3ccccc3)n(-c3ccccc3)s2)cc1	> 60%	–	Peff [2]: ND(Insoluble)
Br.CCOC(=O)C/N=c1\nc(-c2ccc(OC)cc2)n(-c2ccccc2)s1	> 60%	500	Papp at 4 h [2]: 4 ×10⁻⁶ cm/s
S=C(NCCN1CCOCC1)N/C(=N/c1ccccc1)c1ccccc1	inactive	–	–
Br.OCC/N=c1\nc(-c2cccc3ccccc23)n(-c2ccccc2)s1	> 60%	300	Papp at 4 h [2]: 10.2 ×10⁻⁶ cm/s
COc1ccc(/C(=N\c2ccccc2)NC(=S)Nc2ccccc2)cc1	inactive	–	–
CCOC(=O)CNC(=S)N/C(=N/c1ccc([N+](=O)[O-])cc1)c1ccccc1	inactive	–	–
CCCCCNC(=S)N/C(=N/c1ccccc1)c1ccc(OC)cc1	inactive	–	–
COc1ccc(/N=C(/NC(=S)NCc2cccnc2)c2ccccc2)cc1	inactive	–	–
Br.c1ccc(-c2n/c(=N\C3CCCCC3)sn2-c2ccccc2)cc1	> 60%	2100	Peff [2]: ND(Insoluble)
CCOC(=O)C/N=c1\nc(-c2ccccc2)n(-c2ccccc2)s1 [listing 1 of 2 here]	> 60%	–	Activity (Microglia): Active; Activity (Cortical neurone): Active; Activity (NSC): Active; Activity (Astrocyte): Active
S=C(NCc1cccnc1)N/C(=N/c1cccc2ccccc12)c1ccccc1	inactive	–	–
S=C(N/C(=N/c1ccccc1)c1ccccc1)Nc1ccccn1	inactive	–	–
S=C(N/C(=N/c1ccccc1)c1ccccc1)Nc1ccccc1	inactive	–	–
Br.COc1ccc(-c2n/c(=N\Cc3cccnc3)sn2-c2ccccc2)cc1	> 60%	1200	Papp at 4 h [2]: 4.8 ×10⁻⁶ cm/s
c1ccc(-n2s/c(=N/Cc3cccnc3)nc2-c2cccc3ccccc23)cc1 [listing 1 of 3 here]	> 60%	–	–
S=C(NCc1cccnc1)N/C(=N/c1ccccc1)c1ccccc1	inactive	–	–
Br.N=c1nc(-c2ccccc2)n(-c2ccccc2)s1	> 60%	600	Papp at 4 h [2]: 9.1 ×10⁻⁶ cm/s
Br.COc1ccc(-c2n/c(=N\CCO)sn2-c2ccccc2)cc1	> 60%	1200	Papp at 4 h [2]: 13.7 ×10⁻⁶ cm/s
CNCCCN1c2ccccc2CCc2ccccc21 [DESIPRAMINE]	–	–	Papp at 4 h [2]: 14.9 ×10⁻⁶ cm/s

SMILES	inhibition [1]	IC50 [3] [nM]	further results
CCOC(=O)CNC(=S)N/C(=N/c1ccccc1)c1ccc(OC)cc1	inactive	–	–
OCC/N=c1\nc(-c2ccccc2)n(-c2cccc3ccccc23)s1	> 60%	300	–
COc1ccc(/C(=N\c2ccccc2)NC(=S)NCCO)cc1	inactive	–	–
c1ccc(-n2s/c(=N/Cc3cccnc3)nc2-c2cccc3ccccc23)cc1 [listing 2 of 3 here]	–	900	–
CCCCC/N=c1\nc(-c2ccc(OC)cc2)n(-c2ccccc2)s1 [listing 1 of 2 here]	> 60%	–	–
Br.COc1ccc(-c2n/c(=N\c3ccccc3)sn2-c2ccccc2)cc1	> 60%	1100	Peff [2]: ND(Insoluble)
CCCCC/N=c1\nc(-c2ccc(OC)cc2)n(-c2ccccc2)s1.Cl	–	1100	Papp at 4 h [2]: 8.5 ×10⁻⁶ cm/s
Cl.OCC/N=c1\nc(-c2ccccc2)n(-c2ccccc2)s1	–	600	Papp at 4 h [2]: 13.6 ×10⁻⁶ cm/s
COc1ccc(/N=C(/NC(=S)NCCO)c2ccccc2)cc1	inactive	–	–
CCCCCNC(=S)N/C(=N/c1ccccc1)c1ccccc1	inactive	–	–
O=[N+]([O-])c1ccc(/N=C(/NC(=S)NCc2cccnc2)c2ccccc2)cc1	inactive	–	–
FC(F)(F)c1ccc(/C(=N\c2ccccc2)NC(=S)NCc2cccnc2)cc1	inactive	–	–
Br.CCOC(=O)C/N=c1\nc(-c2ccccc2)n(-c2ccc(OC)cc2)s1	> 60%	2000	Papp at 4 h [2]: 4.4 ×10⁻⁶ cm/s
OCCNC(=S)N/C(=N/c1ccccc1)c1cccc2ccccc12	inactive	–	–
S=C(NCc1cccnc1)N/C(=N/Cc1ccccc1)c1ccccc1	inactive	–	–
C/C(=N\c1ccccc1)NC(=S)NCc1cccnc1	inactive	–	–
COc1ccc(/C(=N\c2ccccc2)NC(=S)NCc2cccnc2)cc1	inactive	–	–
c1ccc(Cn2s/c(=N/Cc3cccnc3)nc2-c2ccccc2)cc1	> 60%	1100	–
CCCCCc1n/c(=N\Cc2cccnc2)sn1-c1ccccc1	> 60%	800	–
CCCCC/N=c1\nc(-c2ccc(OC)cc2)n(-c2ccccc2)s1 [listing 2 of 2 here]	–	300	–
CCOC(=O)CNC(=S)N/C(=N/c1ccc(OC)cc1)c1ccccc1	inactive	–	–

SMILES	inhibition [1]	IC50 [3] [nM]	further results
c1ccc(/N=c2\nc(-c3ccccc3)n(-c3ccccc3)s2)cc1	> 60%	–	Peff [2]: ND(Insoluble)
Br.COc1ccc(-n2s/c(=N/Cc3cccnc3)nc2-c2ccccc2)cc1	> 60%	4100	Papp at 4 h [2]: 6.3 ×10⁻⁶ cm/s
CCOC(=O)C/N=c1\nc(-c2ccccc2)n(-c2ccccc2)s1 [listing 2 of 2 here]	–	1800	–
CCCCC/C(=N\c1ccccc1)NC(=S)NCc1cccnc1	inactive	–	–
OCCNC(=S)N/C(=N/c1cccc2ccccc12)c1ccccc1	inactive	–	–
OCCNC(=S)N/C(=N/c1ccccc1)c1ccccc1	inactive	–	–
c1ccc(-c2n/c(=N\Cc3cccnc3)sn2-c2cccc3ccccc23)cc1	> 60%	2000	–
CN1C(C(=O)Nc2ccccn2)=C(O)c2ccccc2S1(=O)=O [PIROXICAM]	–	–	Papp at 4 h [2]: 1.7 ×10⁻⁶ cm/s
c1ccc(-n2s/c(=N/Cc3cccnc3)nc2-c2cccc3ccccc23)cc1 [listing 3 of 3 here]	–	2100	–
Br.COc1ccc(-n2s/c(=N/CCO)nc2-c2ccccc2)cc1	> 60%	4600	Activity (Microglia): Active; Activity (Cortical neurone): Active; Papp at 4 h [2]: 13.4 ×10⁻⁶ cm/s; Activity (NSC): Active; Activity (Astrocyte): Active
NC(=S)N/C(=N/c1ccccc1)c1ccccc1	inactive	–	–
CCOC(=O)C/N=c1\nc(-c2ccccc2)n(-c2ccc([N+](=O)[O-])cc2)s1	> 60%	1000	–
CCOC(=O)CNC(=S)N/C(=N/c1ccccc1)c1ccccc1	inactive	–	–
Br.Cc1n/c(=N\Cc2cccnc2)sn1-c1ccccc1	> 60%	600	Papp at 4 h [2]: 5.3 ×10⁻⁶ cm/s
O=[N+]([O-])c1ccc(-n2s/c(=N/Cc3cccnc3)nc2-c2ccccc2)cc1	> 60%	1000	–
Br.FC(F)(F)c1ccc(-c2n/c(=N\Cc3cccnc3)sn2-c2ccccc2)cc1	> 60%	1600	Peff [2]: ND(Insoluble)
S=C(N/C(=N/c1ccccc1)c1ccccc1)NC1CCCCC1	inactive	–	–
Cn1c(=O)c2c(ncn2C)n(C)c1=O [CAFFEINE]	–	–	Papp at 4 h [2]: 1.6 ×10⁻⁶ cm/s
CCCCC/N=c1\nc(-c2ccccc2)n(-c2ccccc2)s1	> 60%	1400	–
Br.CCOC(=O)C/N=c1\nc(-c2ccccc2)n(-c2ccccc2)s1	–	7000	Papp at 4 h [2]: 6.2 ×10⁻⁶ cm/s
Br.OCC/N=c1\nc(-c2ccccc2)n(-c2ccccc2)s1	–	2000	Papp at 4 h [2]: 15.8 ×10⁻⁶ cm/s

Source: ChEMBL document CHEMBL2021862, “5-imino-1,2,4-thiadiazoles: first small molecules as substrate competitive inhibitors of glycogen synthase kinase 3” (J Med Chem, 2012)
